# Data from ChEMBL document CHEMBL4689842, “EUbOPEN Chemogenomics Library wave 1” (2021).
# System: HEK-293T
# Assay: Multiplex assay against HEK293T;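 as to Population Tubulin-Different-Phenotype (%): share of the cells with healthy nuclei that show this phenotype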
# Assay type: toxicity, cell-based
# Conditions: human
# In short: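 Values for tubulin, mitochondrial-mass and membrane-permeability phenotypes are per cents of cells with healthy nuclei. These cells were identified by CellPathfinder machine-learning gating of live cells that had been stained at seeding with Hoechst33342, BioTracker Green Microtubule Cytoskeleton Dye, MitoTracker Red and Annexin V Alexa Fluor 680 and imaged on a CQ1 microscope at 37°C and 5% CO2 after compound addition. The gating first set Hoechst high-intensity objects apart from normal cells, then split normal cells into healthy, pyknosed or fragmented nuclei, and pyknosed cells into mitotic or apoptotic.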
# [1] = 12 h, 1 µM, compound concentration 1 uM, replicate 1
# [2] = 12 h, 1 µM, compound concentration 1 uM, replicate 2
# [3] = 12 h, 10 µM, compound concentration 10 uM, replicate 1
# [4] = 12 h, 10 µM, compound concentration 10 uM, replicate 2
# [5] = 24 h, 1 µM, compound concentration 1 uM, replicate 1
# [6] = 24 h, 1 µM, compound concentration 1 uM, replicate 2
# [7] = 24 h, 10 µM, compound concentration 10 uM, replicate 1
# [8] = 24 h, 10 µM, compound concentration 10 uM, replicate 2
# [9] = 48 h, 1 µM, compound concentration 1 uM, replicate 1
# [10] = 48 h, 1 µM, compound concentration 1 uM, replicate 2
# [11] = 48 h, 10 µM, compound concentration 10 uM, replicate 1
# [12] = 48 h, 10 µM, compound concentration 10 uM, replicate 2
smiles,measurement,setting,value
CN1CCN(c2ccc(OC(F)(F)F)c(Nc3ncc4c(n3)-c3c(c(C(N)=O)nn3CCO)CC4)c2)CC1 [ONVANSERTIB],Population Apoptotic (%),[1],68%
same,Population Fragmented Nuclei (%),[1],13%
same,Population Healthy Nuclei (%),[1],36%
same,Population Hoechst High Intensity Objects (%),[1],16%
same,Population Membrane Permeable-Phenotype (%),[1],6%
same,Population Mitochondria Different-Phenotype (%),[1],83%
same,Population Mitotic Cells (%),[1],31%
same,Population Normal (%),[1],83%
same,Population Pyknosed Nuclei (%),[1],50%
same,Population Tubulin-Different-Phenotype (%),[1],39%
same,Total Cell Count,[1],216
same,Population Apoptotic (%),[2],21%
same,Population Fragmented Nuclei (%),[2],11%
same,Population Healthy Nuclei (%),[2],23%
same,Population Hoechst High Intensity Objects (%),[2],5%
same,Population Membrane Permeable-Phenotype (%),[2],0%
same,Population Mitochondria Different-Phenotype (%),[2],32%
same,Population Mitotic Cells (%),[2],78%
same,Population Normal (%),[2],94%
same,Population Pyknosed Nuclei (%),[2],65%
same,Population Tubulin-Different-Phenotype (%),[2],24%
same,Total Cell Count,[2],113
same,Population Apoptotic (%),[3],67%
same,Population Fragmented Nuclei (%),[3],8%
same,Population Healthy Nuclei (%),[3],41%
same,Population Hoechst High Intensity Objects (%),[3],12%
same,Population Mitochondria Different-Phenotype (%),[3],98%
same,Population Mitotic Cells (%),[3],32%
same,Population Normal (%),[3],87%
same,Population Pyknosed Nuclei (%),[3],49%
same,Population Tubulin-Different-Phenotype (%),[3],96%
same,Total Cell Count,[3],269
same,Population Apoptotic (%),[4],31%
same,Population Fragmented Nuclei (%),[4],5%
same,Population Healthy Nuclei (%),[4],30%
same,Population Hoechst High Intensity Objects (%),[4],2%
same,Population Membrane Permeable-Phenotype (%),[4],1%
same,Population Mitochondria Different-Phenotype (%),[4],82%
same,Population Mitotic Cells (%),[4],68%
same,Population Normal (%),[4],97%
same,Population Pyknosed Nuclei (%),[4],64%
same,Population Tubulin-Different-Phenotype (%),[4],81%
same,Total Cell Count,[4],234
same,Population Apoptotic (%),[5],60%
same,Population Fragmented Nuclei (%),[5],16%
same,Population Healthy Nuclei (%),[5],23%
same,Population Hoechst High Intensity Objects (%),[5],14%
same,Population Membrane Permeable-Phenotype (%),[5],9%
same,Population Mitochondria Different-Phenotype (%),[5],83%
same,Population Mitotic Cells (%),[5],39%
same,Population Normal (%),[5],85%
same,Population Pyknosed Nuclei (%),[5],60%
same,Population Tubulin-Different-Phenotype (%),[5],67%
same,Total Cell Count,[5],211
same,Population Apoptotic (%),[6],15%
same,Population Fragmented Nuclei (%),[6],11%
same,Population Healthy Nuclei (%),[6],26%
same,Population Hoechst High Intensity Objects (%),[6],9%
same,Population Membrane Permeable-Phenotype (%),[6],0%
same,Population Mitochondria Different-Phenotype (%),[6],68%
same,Population Mitotic Cells (%),[6],84%
same,Population Normal (%),[6],90%
same,Population Pyknosed Nuclei (%),[6],62%
same,Population Tubulin-Different-Phenotype (%),[6],62%
same,Total Cell Count,[6],122
same,Population Apoptotic (%),[7],55%
same,Population Fragmented Nuclei (%),[7],7%
same,Population Healthy Nuclei (%),[7],41%
same,Population Hoechst High Intensity Objects (%),[7],15%
same,Population Membrane Permeable-Phenotype (%),[7],2%
same,Population Mitochondria Different-Phenotype (%),[7],95%
same,Population Mitotic Cells (%),[7],44%
same,Population Normal (%),[7],84%
same,Population Pyknosed Nuclei (%),[7],50%
same,Population Tubulin-Different-Phenotype (%),[7],90%
same,Total Cell Count,[7],303
same,Population Apoptotic (%),[8],42%
same,Population Fragmented Nuclei (%),[8],5%
same,Population Healthy Nuclei (%),[8],39%
same,Population Hoechst High Intensity Objects (%),[8],4%
same,Population Membrane Permeable-Phenotype (%),[8],4%
same,Population Mitochondria Different-Phenotype (%),[8],83%
same,Population Mitotic Cells (%),[8],57%
same,Population Normal (%),[8],95%
same,Population Pyknosed Nuclei (%),[8],54%
same,Population Tubulin-Different-Phenotype (%),[8],83%
same,Total Cell Count,[8],256
same,Population Apoptotic (%),[9],57%
same,Population Fragmented Nuclei (%),[9],20%
same,Population Healthy Nuclei (%),[9],18%
same,Population Hoechst High Intensity Objects (%),[9],20%
same,Population Membrane Permeable-Phenotype (%),[9],0%
same,Population Mitochondria Different-Phenotype (%),[9],59%
same,Population Mitotic Cells (%),[9],42%
same,Population Normal (%),[9],79%
same,Population Pyknosed Nuclei (%),[9],60%
same,Population Tubulin-Different-Phenotype (%),[9],43%
same,Total Cell Count,[9],213
same,Population Apoptotic (%),[10],36%
same,Population Fragmented Nuclei (%),[10],12%
same,Population Healthy Nuclei (%),[10],45%
same,Population Hoechst High Intensity Objects (%),[10],8%
same,Population Membrane Permeable-Phenotype (%),[10],6%
same,Population Mitochondria Different-Phenotype (%),[10],30%
same,Population Mitotic Cells (%),[10],63%
same,Population Normal (%),[10],91%
same,Population Pyknosed Nuclei (%),[10],42%
same,Population Tubulin-Different-Phenotype (%),[10],59%
same,Total Cell Count,[10],118
same,Population Apoptotic (%),[11],64%
same,Population Fragmented Nuclei (%),[11],14%
same,Population Healthy Nuclei (%),[11],29%
same,Population Hoechst High Intensity Objects (%),[11],14%
same,Population Membrane Permeable-Phenotype (%),[11],2%
same,Population Mitochondria Different-Phenotype (%),[11],95%
same,Population Mitotic Cells (%),[11],35%
same,Population Normal (%),[11],85%
same,Population Pyknosed Nuclei (%),[11],55%
same,Population Tubulin-Different-Phenotype (%),[11],89%
same,Total Cell Count,[11],267
same,Population Apoptotic (%),[12],51%
same,Population Fragmented Nuclei (%),[12],6%
same,Population Healthy Nuclei (%),[12],42%
same,Population Hoechst High Intensity Objects (%),[12],6%
same,Population Mitochondria Different-Phenotype (%),[12],78%
same,Population Mitotic Cells (%),[12],48%
same,Population Normal (%),[12],93%
same,Population Pyknosed Nuclei (%),[12],51%
same,Population Tubulin-Different-Phenotype (%),[12],84%
same,Total Cell Count,[12],246
